Source: ChEMBL document CHEMBL4311965, “Antimicrobial activity of amphipathic α,α-disubstituted β-amino amide derivatives against ESBL - CARBA producing multi-resistant bacteria; effect of halogenation, lipophilicity and cationic character” (Eur J Med Chem, 2019)
Values after ≈ are worked out from the molar mass of the structure shown.

How the values were obtained:
Acinetobacter baumannii [1] = experiment: Antibacterial activity against multidrug-resistant Acinetobacter baumannii K44-35 producing oxcillinase-23 cultured in MHB medium assessed as reduction in bacterial growth incubated for 24 hrs by microdilution susceptibility test; assay type: functional; settings: K44-35, 24 h
Method in brief: (§1)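 Broth microdilution per CLSI M07-A9 (modified). Working solutions made from concentrated DMSO stocks kept at r.t., diluted in double-distilled water, final DMSO <1%. Inoculum 1–1.2 x 10⁶ cells/mL in Mueller-Hinton broth, mixed 1:1 with compound. 37 °C, 24 h, four parallels. Read as OD₆₀₀. Where precipitation left residual OD, the point of major OD decrease was taken as the inhibitory concentration.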

Escherichia coli [2] = experiment: Antibacterial activity against multidrug-resistant Escherichia coli 50857972 producing imipenem-type carbapenemase-26 cultured in MHB medium assessed as reduction in bacterial growth incubated for 24 hrs by microdilution susceptibility test; assay type: functional; settings: Escherichia coli, 50857972, 24 h; method in brief: as §1
Pseudomonas aeruginosa [3] = experiment: Antibacterial activity against multidrug-resistant Pseudomonas aeruginosa 50692172 producing New Delhi metallo-beta-lactamase-1 cultured in MHB medium assessed as reduction in bacterial growth incubated for 24 hrs by microdilution susceptibility test; assay type: functional; settings: Pseudomonas aeruginosa, 50692172, 24 h; method in brief: as §1
Enterococcus faecium [4] = experiment: Antibacterial activity against multidrug-resistant Enterococcus faecium 50673722 cultured in BHIB medium assessed as reduction in bacterial growth incubated for 24 hrs by microdilution susceptibility test; assay type: functional; settings: Enterococcus faecium, 50673722, 24 h
Method in brief: (§2)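 Enterococci grown in Brain Heart Infusion broth, otherwise broth microdilution per CLSI M07-A9 (modified). Concentrated DMSO stocks kept at r.t. and diluted in double-distilled water, final DMSO <1%. Inoculum 1–1.2 x 10⁶ cells/mL mixed 1:1 with compound. 37 °C, 24 h, four parallels. OD₆₀₀ read-out, lowest concentration with no growth.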

Acinetobacter baumannii [5] = experiment: Antibacterial activity against multidrug-resistant Acinetobacter baumannii K12-21 producing oxcillinase-58 cultured in MHB medium assessed as reduction in bacterial growth incubated for 24 hrs by microdilution susceptibility test; assay type: functional; settings: K12-21, 24 h; method in brief: as §1
Acinetobacter baumannii [6] = experiment: Antibacterial activity against multidrug-resistant Acinetobacter baumannii K47-42 producing oxcillinase-23 cultured in MHB medium assessed as reduction in bacterial growth incubated for 24 hrs by microdilution susceptibility test; assay type: functional; settings: K47-42, 24 h; method in brief: as §1
Klebsiella pneumoniae [7] = experiment: Antibacterial activity against multidrug-resistant Klebsiella pneumoniae 50667959 producing Verona integron encoded metallo beta-lactamse-1 cultured in MHB medium assessed as reduction in bacterial growth incubated for 24 hrs by microdilution susceptibility test; assay type: functional; settings: Klebsiella pneumoniae, 50667959, 24 h; method in brief: as §1
[8] = Selectivity index, ratio of EC50 for hemolytic activity against human RBC to MIC for antibacterial activity against Staphylococcus aureus ATCC 9144; assay type: toxicity; settings: human red blood cells (RBC)
Method in brief: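 Selectivity index is the RBC haemolysis EC50 divided by the MIC against the E. coli or S. aureus reference strain.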

Staphylococcus aureus [9] = experiment: Antibacterial activity against multidrug-resistant Staphylococcus aureus IHT 99040 cultured in MHB medium assessed as reduction in bacterial growth incubated for 24 hrs by microdilution susceptibility test; assay type: functional; settings: IHT 99040, 24 h; method in brief: as §1
Enterococcus faecium [10] = experiment: Antibacterial activity against multidrug-resistant Enterococcus faecium K36-18 cultured in BHIB medium assessed as reduction in bacterial growth incubated for 24 hrs by microdilution susceptibility test; assay type: functional; settings: K36-18, 24 h; method in brief: as §2
Pseudomonas aeruginosa [11] = experiment: Antibacterial activity against multidrug-resistant Pseudomonas aeruginosa K34-73 producing Verona integron encoded metallo beta-lactamse-4 cultured in MHB medium assessed as reduction in bacterial growth incubated for 24 hrs by microdilution susceptibility test; assay type: functional; settings: K34-73, 24 h; method in brief: as §1
[12] = system: Corynebacterium glutamicum; experiment: Antibacterial activity against Corynebacterium glutamicum ATCC 13032 cultured in MHB medium assessed as no bacterial growth incubated at 20 degC for 24 hrs by microdilution susceptibility test; assay type: functional; settings: ATCC 13032, 24 h
Method in brief: (§3)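 Broth microdilution per CLSI M07-A9 with modifications. Inoculum about 2.5–3 x 10⁴ cells/mL in Mueller-Hinton broth, mixed 1:1 with test derivative. DMSO stocks diluted in double-distilled water, final DMSO <1%. Incubation 24 h at 37 °C (20 °C for C. glutamicum). Growth and sterility controls included; oxytetracycline reference.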

Escherichia coli [13] = experiment: Antibacterial activity against multidrug-resistant Escherichia coli 50676002 producing New Delhi metallo-beta-lactamase-1 cultured in MHB medium assessed as reduction in bacterial growth incubated for 24 hrs by microdilution susceptibility test; assay type: functional; settings: Escherichia coli, 50676002, 24 h; method in brief: as §1
Klebsiella pneumoniae [14] = experiment: Antibacterial activity against multidrug-resistant Klebsiella pneumoniae K47-25 producing carbapenemase-2 cultured in MHB medium assessed as reduction in bacterial growth incubated for 24 hrs by microdilution susceptibility test; assay type: functional; settings: K47-25, 24 h; method in brief: as §1
Staphylococcus aureus [15] = experiment: Antibacterial activity against multidrug-resistant Staphylococcus aureus WIS cultured in MHB medium assessed as reduction in bacterial growth incubated for 24 hrs by microdilution susceptibility test; assay type: functional; method in brief: as §1
Escherichia coli [16] = experiment: Antibacterial activity against multidrug-resistant Escherichia coli 50639799 producing Verona integron encoded metallo beta-lactamse-29 cultured in MHB medium assessed as reduction in bacterial growth incubated for 24 hrs by microdilution susceptibility test; assay type: functional; settings: Escherichia coli, 50639799, 24 h; method in brief: as §1
Pseudomonas aeruginosa [17] = experiment: Antibacterial activity against multidrug-resistant Pseudomonas aeruginosa 50692520 producing Verona integron encoded metallo beta-lactamse cultured in MHB medium assessed as reduction in bacterial growth incubated for 24 hrs by microdilution susceptibility test; assay type: functional; settings: Pseudomonas aeruginosa, 50692520, 24 h; method in brief: as §1
Erythrocyte = experiment: Hemolytic activity against human RBC incubated for 1 hr; assay type: cell-based
Method in brief: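 Heparinized human blood washed three times in warm PBS and set to 10% hct. Erythrocytes at 1% v/v final, with compound in PBS (DMSO <1%), shaken 1 h at 37 °C and then centrifuged. Supernatant absorbance read at 405 and 545 nm after PBS background subtraction. Haemolysis taken relative to 1% Triton X-100. Three independent replicates, EC50 averaged.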

Acinetobacter baumannii [18] = experiment: Antibacterial activity against multidrug-resistant Acinetobacter baumannii K55-13 producing oxcillinase-24 cultured in MHB medium assessed as reduction in bacterial growth incubated for 24 hrs by microdilution susceptibility test; assay type: functional; settings: K55-13, 24 h; method in brief: as §1
Escherichia coli [19] = experiment: Antibacterial activity against Escherichia coli ATCC 25922 cultured in MHB medium assessed as no bacterial growth incubated at 37 degC for 24 hrs by microdilution susceptibility test; assay type: functional; settings: ATCC 25922, 24 h; method in brief: as §3
Klebsiella pneumoniae [20] = experiment: Antibacterial activity against multidrug-resistant Klebsiella pneumoniae 50531633 producing New Delhi metallo-beta-lactamase-1 and oxcillinase-181 cultured in MHB medium assessed as reduction in bacterial growth incubated for 24 hrs by microdilution susceptibility test; assay type: functional; settings: Klebsiella pneumoniae, 50531633, 24 h; method in brief: as §1
Pseudomonas aeruginosa [21] = experiment: Antibacterial activity against multidrug-resistant Pseudomonas aeruginosa K44-24 producing imipenem-type carbapenemase-14 cultured in MHB medium assessed as reduction in bacterial growth incubated for 24 hrs by microdilution susceptibility test; assay type: functional; settings: K44-24, 24 h; method in brief: as §1
Pseudomonas aeruginosa [22] = experiment: Antibacterial activity against Pseudomonas aeruginosa PA01 DSM 19880 (ATCC 15692) cultured in MHB medium assessed as no bacterial growth incubated at 37 degC for 24 hrs by microdilution susceptibility test; assay type: functional; settings: PAO1 DSM 19880 (ATCC 15692); method in brief: as §3

SMILES | MIC (Acinetobacter baumannii [1]) [µg/mL] | MIC (Escherichia coli [2]) [µg/mL] | MIC (Pseudomonas aeruginosa [3]) [µg/mL] | MIC (Enterococcus faecium [4]) [µg/mL] | MIC (Acinetobacter baumannii [5]) [µg/mL] | MIC (Acinetobacter baumannii [6]) [µg/mL] | MIC (Klebsiella pneumoniae [7]) [µg/mL] | selectivity ratio [8] | MIC (Staphylococcus aureus [9]) [µg/mL] | MIC (Enterococcus faecium [10]) [µg/mL] | MIC (Pseudomonas aeruginosa [11]) [µg/mL] | MIC [12] [µg/mL] | MIC (Escherichia coli [13]) [µg/mL] | MIC (Klebsiella pneumoniae [14]) [µg/mL] | MIC (Staphylococcus aureus [15]) [µg/mL] | MIC (Escherichia coli [16]) [µg/mL] | MIC (Pseudomonas aeruginosa [17]) [µg/mL] | EC50 (Erythrocyte) [µg/mL] | MIC (Acinetobacter baumannii [18]) [µg/mL] | MIC (Escherichia coli [19]) [µg/mL] | also measured
NCCNC(=O)C(CN)(Cc1cc(C(F)(F)F)cc(C(F)(F)F)c1)Cc1cc(C(F)(F)F)cc(C(F)(F)F)c1 | 16 (≈ 27.4 µM) | 8 (≈ 13.7 µM) | 32 (≈ 54.8 µM) | 8 (≈ 13.7 µM) | 8 (≈ 13.7 µM) | 16 (≈ 27.4 µM) | 16 (≈ 27.4 µM) | 12 | 8 (≈ 13.7 µM) | 8 (≈ 13.7 µM) | 32 (≈ 54.8 µM) | 1 (≈ 1.71 µM) | 16 (≈ 27.4 µM) | 32 (≈ 54.8 µM) | 16 (≈ 27.4 µM) | 16 (≈ 27.4 µM) | > 32 | 48 (≈ 82.3 µM) | 16 (≈ 27.4 µM) | 4 (≈ 6.86 µM) | MIC (Klebsiella pneumoniae [20]): 16 µg/mL (≈ 27.4 µM); MIC (Pseudomonas aeruginosa [21]): > 32 µg/mL; MIC (Pseudomonas aeruginosa [22]): 4 µg/mL (≈ 6.86 µM)
N=C(N)NCCNC(=O)C(CNC(=N)N)(Cc1cc(C(F)(F)F)cc(C(F)(F)F)c1)Cc1cc(C(F)(F)F)cc(C(F)(F)F)c1 | > 32 | 32 (≈ 47.9 µM) | 32 (≈ 47.9 µM) | 8 (≈ 12 µM) | > 32 | > 32 | > 32 | 101 | 8 (≈ 12 µM) | 8 (≈ 12 µM) | 16 (≈ 24 µM) | 0.5 (≈ 0.749 µM) | 32 (≈ 47.9 µM) | > 32 | 8 (≈ 12 µM) | 16 (≈ 24 µM) | 16 (≈ 24 µM) | 201 (≈ 301 µM) | > 32 | 4 (≈ 5.99 µM) | MIC (Klebsiella pneumoniae [20]): > 32 µg/mL; MIC (Pseudomonas aeruginosa [21]): 32 µg/mL (≈ 47.9 µM); MIC (Pseudomonas aeruginosa [22]): 4 µg/mL (≈ 5.99 µM)
NCCNC(=O)C(CN)(Cc1cc(Br)cc(Br)c1)Cc1cc(Br)cc(Br)c1 | 32 (≈ 51 µM) | 8 (≈ 12.8 µM) | > 32 | 8 (≈ 12.8 µM) | 32 (≈ 51 µM) | 16 (≈ 25.5 µM) | 16 (≈ 25.5 µM) | 29 | 16 (≈ 25.5 µM) | 8 (≈ 12.8 µM) | 32 (≈ 51 µM) | 2 (≈ 3.19 µM) | 16 (≈ 25.5 µM) | 16 (≈ 25.5 µM) | 16 (≈ 25.5 µM) | 16 (≈ 25.5 µM) | > 32 | 58 (≈ 92.5 µM) | 16 (≈ 25.5 µM) | 4 (≈ 6.38 µM) | MIC (Klebsiella pneumoniae [20]): 16 µg/mL (≈ 25.5 µM); MIC (Pseudomonas aeruginosa [21]): 32 µg/mL (≈ 51 µM); MIC (Pseudomonas aeruginosa [22]): 4 µg/mL (≈ 6.38 µM)
